ChEMBL document CHEMBL3632537, “Chalcones from Angelica keiskei: Evaluation of Their Heat Shock Protein Inducing Activities” (J Nat Prod, 2015)
The source made the active and inactive calls. No cut-off for these calls is given here.

What was measured:
L132 (Homo sapiens) [1] = assay: Upregulation of HSP27 protein expression in human L132 cells by Western blot analysis
L132 (Homo sapiens) [2] = assay: Upregulation of HSP70 protein expression in human L132 cells by Western blot analysis
L132 (Homo sapiens) [3] = assay: Upregulation of HSP70 mRNA expression in human L132 cells by RT-PCR analysis
L132 (Homo sapiens) [4] = assay: Upregulation of HSF1 mRNA expression in human L132 cells by RT-PCR analysis
L132 (Homo sapiens) [5] = assay: Upregulation of HSF1 protein expression in human L132 cells by Western blot analysis
NCI-H460 = assay: Induction of hsp25 promoter activity in human NCI-H460 cells at 10 uM measured at 5 hrs by luciferase reporter gene assay relative to control; type: functional
Outline: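 NCI-H460 human lung cancer cells carrying a luciferase reporter driven by the murine hsp25 promoter. Cells were plated at 1 × 10⁵ per well, grown 24 h, then exposed to 10 μM compound and harvested 5 h later. Lysate luciferase was normalized to β-galactosidase and expressed as fold induction over untreated control. Values are mean ± SD of three independent experiments.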

L132 (Homo sapiens) [6] = assay: Upregulation of HSP27 mRNA expression in human L132 cells by RT-PCR analysis
L132 (Homo sapiens) [7] = assay: Upregulation of HSP70 mRNA expression in human L132 cells at 2 uM measured at 3 hrs by RT-PCR analysis relative to control
L132 (Homo sapiens) [8] = assay: Upregulation of HSF1 protein expression in human L132 cells at 2 uM measured at 6 hrs by Western blot analysis relative to control
L132 (Homo sapiens) [9] = assay: Upregulation of HSP70 protein expression in human L132 cells at 2 uM measured at 6 hrs by Western blot analysis relative to control
[10] = Cytotoxicity against human L-132 cells assessed as cell viability at 1 to 8 uM after 12 hrs by MTT assay; type: cell-based; details: l132, 12 h
Outline: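 L132 human lung fibroblasts exposed 12 h to 1, 2, 4 or 8 μM; medium swapped for MTT 0.5 mg/mL in PBS, 3 h at 37 °C, formazan dissolved in DMSO, absorbance at 540 nm converted to cell number via calibration curve; viability as ratio to DMSO no-treatment control; mean ± SD of three independent experiments, Student's t test vs untreated.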

L132 (Homo sapiens) [11] = assay: Upregulation of HSP27 mRNA expression in human L132 cells at 2 uM measured at 3 hrs by RT-PCR analysis relative to control
L132 (Homo sapiens) [12] = assay: Upregulation of HSP27 protein expression in human L132 cells at 2 uM measured at 6 hrs by Western blot analysis relative to control

| SMILES | Activity (L132 (Homo sapiens) [1]) | Activity (L132 (Homo sapiens) [2]) | Activity (L132 (Homo sapiens) [3]) | Activity (L132 (Homo sapiens) [4]) | Activity (L132 (Homo sapiens) [5]) | fold change (FC) (NCI-H460) | Activity (L132 (Homo sapiens) [6]) | fold change (FC) (L132 (Homo sapiens) [7]) | fold change (FC) (L132 (Homo sapiens) [8]) | fold change (FC) (L132 (Homo sapiens) [9]) | Activity [10] | fold change (FC) (L132 (Homo sapiens) [11]) | fold change (FC) (L132 (Homo sapiens) [12]) |
| --- | --- | --- | --- | --- | --- | --- | --- | --- | --- | --- | --- | --- | --- |
| COC(C)(C)/C=C/C/C(C)=C/Cc1c(O)ccc(C(=O)/C=C/c2ccc(O)cc2)c1O | inactive | inactive | inactive | inactive | inactive | 21.9 | inactive |  |  |  |  |  |  |
| C=C(CCC=C(C)C)C(O)Cc1c(O)ccc(C(=O)/C=C/c2ccc(O)cc2)c1O (racemic) |  |  |  |  |  | 29.2 |  | 5 | 4.3 | 1.5 | Non-toxic | 1.5 | 4.6 |
| CC1=C(O)C(=O)C=C2C1=CC=C1[C@@]2(C)CC[C@@]2(C)[C@@H]3C[C@](C)(C(=O)O)CC[C@]3(C)CC[C@]12C [CELASTROL] |  |  |  |  |  |  |  |  |  |  | Toxic |  |  |
